The results in this text go back to ChEMBL document CHEMBL4340532, “Design, synthesis, and biological evaluation of novel 2'-deoxy-2'-fluoro-2'-C-methyl 8-azanebularine derivatives as potent anti-HBV agents” (Bioorg Med Chem Lett, 2019).

Holding throughout (assay type): functional
The subject of assay [1] is Hepatitis B virus. The assay can be described thus: Antiviral activity against Hepatitis B virus infected in human HepG2.2.15 cells assessed as inhibition of intracellular HBV DNA replication at 20 uM measured on day 3 by FQ-PCR analysis relative to control. Conditions: HepG2.2.15, 72 h. In outline:
(§1)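 HepG2.2.15 cultures were treated at 10, 20 or 40 µM for 3, 6 and 9 days. Both intracellular and extracellular HBV DNA levels were then determined and compared with untreated cells.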

Assay [2] deals with Hepatitis B virus. The assay can be described thus: Antiviral activity against Hepatitis B virus infected in human HepG2.2.15 cells assessed as inhibition of intracellular HBV DNA replication at 40 uM measured on day 3 by FQ-PCR analysis relative to control. To be noted: HepG2.2.15, 72 h. A digest of the protocol: as §1
Assay [3] concerns Hepatitis B virus. The assay can be described thus: Antiviral activity against Hepatitis B virus infected in human HepG2.2.15 cells assessed as inhibition of intracellular HBV DNA replication at 40 uM supplemented with fresh medium containing compound every 3 days for 6 days measured post-last dose by FQ-PCR analysis relative to control. A digest of the protocol:
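HepG2.2.15 cells exposed to 10, 20 or 40 µM for 3, 6 or 9 days; intracellular and extracellular HBV DNA levels measured.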

For assay [4], the system named is Hepatitis B virus. The assay can be described thus: Antiviral activity against Hepatitis B virus infected in human HepG2.2.15 cells assessed as inhibition of intracellular HBV DNA replication at 40 uM supplemented with fresh medium containing compound every 3 days for 9 days measured post-last dose by FQ-PCR analysis relative to control. A digest of the protocol:
as §1

Assay [5] deals with Hepatitis B virus. Description: Antiviral activity against Hepatitis B virus infected in human HepG2.2.15 cells assessed as inhibition of extracellular HBV DNA replication at 10 uM measured on day 3 by FQ-PCR analysis relative to control. Conditions: HepG2.2.15, 72 h. A digest of the protocol:
as §1

In assay [6] the test system is Hepatitis B virus. Description: Antiviral activity against Hepatitis B virus infected in human HepG2.2.15 cells assessed as inhibition of extracellular HBV DNA replication at 40 uM supplemented with fresh medium containing compound every 3 days for 6 days measured post-last dose by FQ-PCR analysis relative to control. A digest of the protocol:
as §1

Assay [7] relates to Hepatitis B virus. The assay can be described thus: Antiviral activity against Hepatitis B virus infected in human HepG2.2.15 cells assessed as inhibition of extracellular HBV DNA replication at 20 uM supplemented with fresh medium containing compound every 3 days for 9 days measured post-last dose by FQ-PCR analysis relative to control. In outline: as §1
Assay [8] deals with Hepatitis B virus. Description: Antiviral activity against Hepatitis B virus infected in human HepG2.2.15 cells assessed as inhibition of extracellular HBV DNA replication at 10 uM supplemented with fresh medium containing compound every 3 days for 9 days measured post-last dose by FQ-PCR analysis relative to control. A digest of the protocol:
as §1

For assay [9], the system named is Hepatitis B virus. The assay can be described thus: Antiviral activity against lamivudine-resistant Hepatitis B virus harboring L180M/M204V mutant infected in human HepG2.2.15 cells assessed as inhibition of intracellular HBV DNA replication at 20 uM measured on day 3 by FQ-PCR analysis relative to control. To be noted: HepG2.2.15, 72 h. A digest of the protocol: (§2)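 Lamivudine-resistant cell line transfected with the L180M/M204V mutant, exposed to 10, 20 or 40 µM for 3, 6 or 9 days. Intracellular and extracellular HBV DNA levels measured.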

Assay [10] concerns Hepatitis B virus. Description: Antiviral activity against lamivudine-resistant Hepatitis B virus harboring L180M/M204V mutant infected in human HepG2.2.15 cells assessed as inhibition of intracellular HBV DNA replication at 40 uM measured on day 3 by FQ-PCR analysis relative to control. Conditions: HepG2.2.15, 72 h. A digest of the protocol: as §2
For assay [11], the system named is Hepatitis B virus. Description: Antiviral activity against lamivudine-resistant Hepatitis B virus harboring L180M/M204V mutant infected in human HepG2.2.15 cells assessed as inhibition of intracellular HBV DNA replication at 10 uM supplemented with fresh medium containing compound every 3 days for 6 days measured post-last dose by FQ-PCR analysis relative to control. In outline: as §2

For assay [12], the system named is Hepatitis B virus. The assay can be described thus: Antiviral activity against lamivudine-resistant Hepatitis B virus harboring L180M/M204V mutant infected in human HepG2.2.15 cells assessed as inhibition of intracellular HBV DNA replication at 40 uM supplemented with fresh medium containing compound every 3 days for 6 days measured post-last dose by FQ-PCR analysis relative to control. In outline:
as §2

Assay [13] relates to Hepatitis B virus. Description: Antiviral activity against lamivudine-resistant Hepatitis B virus harboring L180M/M204V mutant infected in human HepG2.2.15 cells assessed as inhibition of intracellular HBV DNA replication at 20 uM supplemented with fresh medium containing compound every 3 days for 9 days measured post-last dose by FQ-PCR analysis relative to control. A digest of the protocol: as §2

Assay [14] relates to Hepatitis B virus. The assay can be described thus: Antiviral activity against lamivudine-resistant Hepatitis B virus harboring L180M/M204V mutant infected in human HepG2.2.15 cells assessed as inhibition of intracellular HBV DNA replication at 10 uM supplemented with fresh medium containing compound every 3 days for 9 days measured post-last dose by FQ-PCR analysis relative to control. In outline: as §2

Assay [15] has as its system Hepatitis B virus. Description: Antiviral activity against lamivudine-resistant Hepatitis B virus harboring L180M/M204V mutant infected in human HepG2.2.15 cells assessed as inhibition of extracellular HBV DNA replication at 20 uM measured on day 3 by FQ-PCR analysis relative to control. Conditions: HepG2.2.15, 72 h. In outline: as §2
The subject of assay [16] is Hepatitis B virus. Description: Antiviral activity against lamivudine-resistant Hepatitis B virus harboring L180M/M204V mutant infected in human HepG2.2.15 cells assessed as inhibition of extracellular HBV DNA replication at 20 uM supplemented with fresh medium containing compound every 3 days for 6 days measured post-last dose by FQ-PCR analysis relative to control. A digest of the protocol: as §2

Assay [17] deals with Hepatitis B virus. The assay can be described thus: Antiviral activity against lamivudine-resistant Hepatitis B virus harboring L180M/M204V mutant infected in human HepG2.2.15 cells assessed as inhibition of extracellular HBV DNA replication at 10 uM supplemented with fresh medium containing compound every 3 days for 6 days measured post-last dose by FQ-PCR analysis relative to control. A digest of the protocol:
as §2

For assay [18], the system named is Hepatitis B virus. Description: Antiviral activity against lamivudine-resistant Hepatitis B virus harboring L180M/M204V mutant infected in human HepG2.2.15 cells assessed as inhibition of extracellular HBV DNA replication at 40 uM supplemented with fresh medium containing compound every 3 days for 6 days measured post-last dose by FQ-PCR analysis relative to control. In outline: as §2

Assay [19] relates to Hepatitis B virus. Description: Antiviral activity against lamivudine-resistant Hepatitis B virus harboring L180M/M204V mutant infected in human HepG2.2.15 cells assessed as inhibition of extracellular HBV DNA replication at 20 uM supplemented with fresh medium containing compound every 3 days for 9 days measured post-last dose by FQ-PCR analysis relative to control. In outline:
as §2

By inhibition is commonly meant the drop in the measured response relative to a control, in per cent. With `C[C@@]1(F)[C@H](O)[C@@H](CO)O[C@H]1n1nnc2c(Nc3ccc(Cl)cc3F)ncnc21`, the inhibition at 20 µM is 28.1% in the assay on Hepatitis B virus [1], 17.5% with Hepatitis B virus [9] and 35.6% in the assay with Hepatitis B virus [15]. Also, the inhibition at 40 µM turned out to be 36.8% in the assay with Hepatitis B virus [2] and 31.3% in the assay with Hepatitis B virus [10]. In addition, the “inhibition (INH)” value with Hepatitis B virus [3] came out at 65.2%; with Hepatitis B virus [4], 80.2%; in the assay with Hepatitis B virus [6], 68.9%; with Hepatitis B virus [7] it was 65%; in the assay on Hepatitis B virus [8], 36.9%; in the assay on Hepatitis B virus [11] it was 22.8%. Besides, the “inhibition (INH)” value in the assay on Hepatitis B virus [12] came to 66.3%; in the assay on Hepatitis B virus [13], 65.2%; with Hepatitis B virus [14], 36.6%; with Hepatitis B virus [16] it was 49.5%; with Hepatitis B virus [17], 27.4%; in the assay with Hepatitis B virus [18], 61.1%. Further, the “inhibition (INH)” value in the assay on Hepatitis B virus [19] is 61.4%. Further, the inhibition at 10 µM in the assay on Hepatitis B virus [5] is 18.4%.
